Among the data in the RNAGym collection of RNA variant scans (doi:10.1126/science.aae0568) are yeast fitness values, retold here.

Fewer inactive variants are shown than the library holds.

First the molecules themselves.
B1: tRNA (parent)
chain: GUUCCGUUGGCGUAAUGGUAACGCGUCUCCCUCCUAAGGAGAAGACUGCGGGUUCGAGUCCCGUACGGAACG

Variants of B1 are the subject of the data set. Kind of data set: yeast fitness relative to wild type (ratio to wild type); higher = fitter; tRNA-Arg(CCU), competitive growth, 37 C, YPD. In outline: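 For this measurement, the tRNA-Arg(CCU) gene was varied by chemical synthesis at a 3% per-site mutation rate across 69 sites, and each variant was placed at the native genomic locus in Saccharomyces cerevisiae. The pooled strains went through a 24-hour competition in YPD at 37°C in six parallel replicates, with amplicons from start and end populations read by 100-nucleotide paired-end sequencing. Darwinian fitness relative to wild type followed from the change in each genotype's frequency. Genotypes needed ≥ 100 starting reads, and estimates < 0.5 were set to 0.5.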
For the variant C11G C27U A43C C61G, the yeast fitness was not above 0.5.
Under C11G A21U C55U stands not above 0.5.
Under C11G A37C A42G stands not above 0.5; under C11A G51A U59A, not above 0.5; under C11G A20C A45G A70U, not above 0.5.
Under C11G A20U C30G C49G U53G stands 0.571; under C11G A15G C33G A37G, not above 0.5; under C11A G51A A65U, not above 0.5.
In the case of C11G A20U C27G C29U C62U, the yeast fitness is not above 0.5.
Under C11G C24U U28C C62A stands not above 0.5; under C11G A21C C22G C30G A45U, 0.558.
Under C11A G41A A57C stands not above 0.5; under C11A U54C, 0.596.
Under C11A U54A stands 0.602.
C11G A45G C49U C55A: the yeast fitness was not above 0.5.
With C11A U19G A36G C62A A69C, the yeast fitness is not above 0.5.
Under C11G C24G stands not above 0.5; under C11G C24U, 0.583; under C11A U16C U28C U32G C49G C55A, not above 0.5.
Under C11G A43C C46G stands 0.514.
Under C11A U35A stands 0.535; under C11A U16C U32G C49G C62U, not above 0.5.
Consider C11G A37C G51A G67A, for which the yeast fitness is not above 0.5.
Under C11A U19G A36G U54C A69C stands 0.54; under C11G A57C, 0.571; under C11G A36G G39A G56A, not above 0.5.
With C11G A20U C30G C34A A43C A69C, the yeast fitness is 0.76.
Take C11A U19A A42U A45C U47C C55U A69C: the yeast fitness is not above 0.5.
Under C11A G58A G68A stands 0.621; under C11A G58A G68U, not above 0.5; under C11G A20C C24U A36C U47A C66U, not above 0.5.
Under C11G C24U G48A G67U A69C stands not above 0.5; under C11A U35A G52A, not above 0.5; under C11A U19G C49A, not above 0.5.
Under C11A U32G C61A stands 0.58.
Consider C11A G25C G44A A57G, for which the yeast fitness was not above 0.5.
With C11A G23A A43U, the yeast fitness was not above 0.5.
Under C11G A15U C55U stands not above 0.5; under C11G A15C C24U A43U G68A, not above 0.5; under C11A G41A A45U G56C, not above 0.5.
Under C11G A15G C33G G52C A69C stands not above 0.5.
Under C11G C24U C30U U54A stands not above 0.5; under C11G A20U C22G A43C, not above 0.5.
For C11A U16C G18C A45C A57C G68A, the yeast fitness is not above 0.5.
Under C11G A36G stands 0.692; under C11G A36U, not above 0.5.
On to C11G A70U, for which the yeast fitness is 0.655.
Under C11G A70G stands 0.581; under C11A U13C C27A C60G A65G, not above 0.5.
Under C11A G25C U26C C29U A65C A70U stands 0.558; under C11A G38A A40U G50C C60G A70G, not above 0.5; under C11G A20C C49G, not above 0.5.
Under C11G A45U C61G stands not above 0.5.
On to C11G A20C A42C A57U, for which the yeast fitness was not above 0.5.
Take C11A G23C G52C: the yeast fitness turned out to be 0.57.
Under C11A G25C C29U C49U stands not above 0.5; under C11G C22U A40G C60G G63C, not above 0.5; under C11A U47C C62A, not above 0.5.
Under C11A G52A C62U stands not above 0.5.
Under C11G A36C A43U stands not above 0.5; under C11A U35A U53A, not above 0.5.
Take C11G A14C A37C G44C: the yeast fitness was not above 0.5.
Under C11A U16C G18C A45C A57C C62U stands not above 0.5; under C11A U16C G18C A45C U59A, not above 0.5.
Under C11G C27A C46G G50A C61U stands not above 0.5; under C11G A37U C55U A57C, not above 0.5; under C11G A20U C24A G25C A43U, not above 0.5.
With C11G C27G C55A, the yeast fitness is not above 0.5.
With C11G C24U C34G, the yeast fitness was not above 0.5.
Under C11G A20G C24U U28C stands not above 0.5.
In the case of C11G C22A C31A A40G, the yeast fitness is not above 0.5.
Under C11G A36G G67U A69C stands not above 0.5; under C11G C24U A42G, not above 0.5.
Under C11A U16C G18C A45C A57C G67A G68C stands not above 0.5; under C11G C27U C33G A65C, not above 0.5.
In the case of C11G A15G C22A U26A A40U C49U, the yeast fitness is not above 0.5.
Under C11A U16A C30G G44C C61A stands not above 0.5; under C11G A42U A43C C55A C66U, not above 0.5; under C11G A36U U54A U64C A69U, not above 0.5.
Turning to C11G C24U G25A U47G, the yeast fitness was not above 0.5.
Under C11G A20C C24G G63A C66U stands not above 0.5; under C11G A15C C29U G41C G52A, not above 0.5; under C11G A15G A45C C46A A65C, not above 0.5.
For C11A U59G G63C, the yeast fitness is not above 0.5.
Under C11A U13A A14U G23C A69U stands not above 0.5; under C11G A21U C31G, not above 0.5.
Under C11G C24A C66U stands not above 0.5.
Take C11A G25C U28A A40U: the yeast fitness is 0.752.
Under C11G A21G C31G A42G stands not above 0.5; under C11G A69G, 0.652.
Under C11G A69C stands 0.683; under C11G A69U, 0.608; under C11G C27A, 0.715.
Under C11G C27U stands 0.706; under C11G A21G G38C G41C C55A A65C, 0.525; under C11A U13G C34G A43U C61G, not above 0.5.
In the case of C11G A15G C22A A37U A65C C66G, the yeast fitness was not above 0.5.
Under C11A G25A G58C A65G stands 0.568.
Under C11G A14C G18C C29G C49U A65C stands not above 0.5.
As to C11G C24U G25A A42G, the yeast fitness was not above 0.5.
With C11G A15U C34A A42C, the yeast fitness is not above 0.5.
Under C11A U13A A20U G63A A65U stands not above 0.5; under C11G A20C A43G U59C, not above 0.5.
Under C11A G51C stands 0.585; under C11A U19G A36G U53C U54C A69C, not above 0.5.
Under C11A U16C U32G U64G stands not above 0.5.
Consider C11A G67C, for which the yeast fitness was determined as 0.574.
Under C11A G67A stands 0.555; under C11G C27A G38A A65C, 0.557.
Under C11G C24U C49A stands 0.547; under C11G C24G G44C, not above 0.5; under C11A U19A C29A U32A U54C C55G C60G, not above 0.5.
Under C11G A15G U26A U32A G38A A40C stands 0.546.
For the variant C11G C27G C30G A70C, the yeast fitness came out at 0.689.
Under C11G C24G C27G G48C stands not above 0.5; under C11G C22U A70U, not above 0.5; under C11A G25A U53A, not above 0.5.
Under C11A U16C C34G A65G G67A stands not above 0.5; under C11G A20G C24U C31G, not above 0.5.
C11G A20C C24G: the yeast fitness was not above 0.5.
With C11A U19A G52A, the yeast fitness was not above 0.5.
Under C11A U26A stands 0.687.
Under C11G A14U A43U G52A G68C A69G stands 0.636; under C11A U19C U26C A40U G44C C46U U64G, 0.514.
Under C11A U13C A14G G44C C46A C49G stands not above 0.5; under C11G A15U C34A A42C G48A, 0.619.
In the case of C11G A20C C24G A37G, the yeast fitness came out at 0.542.
C11A U13A A42U G50A C55A: the yeast fitness is not above 0.5.
As to C11G C22G C27G C49U C62U, the yeast fitness is not above 0.5.
Regarding C11G A21U A40U U54A, the yeast fitness stood at 0.681.
Under C11A G18C C27G stands 0.64; under C11G A57C C60U, not above 0.5.
Under C11G A20C C55A G67C stands not above 0.5; under C11A U59C, 0.527.
Under C11G A14G A21U A40U U54A C55U stands not above 0.5; under C11G C22G A37G C60A A70G, not above 0.5; under C11G C24G C55U A65U, not above 0.5.
As to C11G C24G C29U C62G C66A, the yeast fitness was not above 0.5.
Under C11G A21U A36U stands not above 0.5; under C11G A14U C24A A57C, 0.572; under C11G A15G, 0.596.
Under C11G A65C stands 0.594.
Under C11G A65G stands 0.696; under C11G A65U, 0.656; under C11G A14G G48A C55U A65C, 0.759.
Regarding C11A U13G C55A, the yeast fitness turned out to be 0.659.
Under C11G A21G G44C C61A C62U C66U stands not above 0.5; under C11A U16C G18C A45C A57U U59C, not above 0.5; under C11G A37G G51C A57G C66U, not above 0.5.
Under C11G C24U G48C stands 0.541; under C11G C27A C66A, not above 0.5.
Under C11A U28C A69U stands not above 0.5; under C11A U32A C33U C66A, not above 0.5; under C11A U26C C29G C31U G52C C55A U59G, not above 0.5.
Consider C11G A14C C30U G67U, for which the yeast fitness is not above 0.5.
C11A U28G C33A A42C A65U: the yeast fitness was not above 0.5.
Under C11G C27A G38A C55G stands not above 0.5; under C11G A14G G63A C66U, not above 0.5; under C11G A15U C24G A40G C61A, not above 0.5.
Under C11G A14U A42U stands 0.638; under C11A U19A C55A C61U, 0.605.
Under C11G A14C C30G A45G A57G stands not above 0.5.
For the variant C11G C22U A40G C55G C61G, the yeast fitness is not above 0.5.
C11A U35G G67A: the yeast fitness came to 0.52.
Under C11A U28G G44C stands 0.602.
Under C11G A37G G52C A70U stands 0.57.
Under C11G A20C C24G C66U stands not above 0.5.
